Test results taken from ChEMBL document CHEMBL1139831, “The influence of modifications in imide fragment structure on 5-HT(1A) and 5-HT(7) receptor affinity and in vivo pharmacological properties of some new 1-(m-trifluoromethylphenyl)piperazines” (Bioorg Med Chem, 2007).

How the values were obtained:
[1] = system: Rattus norvegicus; assay: Effect on lower lip retraction in Wistar rat at 2.5 mg/kg; type: functional
Method in brief: (§1)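 Male Wistar rats (290–310 g) dosed ip in 1% Tween 80 (2 ml/kg), caged singly; lower lip retraction scored 15, 30 and 45 min after dosing as 0 (incisors not visible), 0.5 (partly) or 1 (completely visible), totals up to 3 per rat. n = 6 per group; one-way ANOVA followed by Dunnett's test.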

[2] = system: Rattus norvegicus; assay: Effect on lower lip retraction in Wistar rat at 5 mg/kg; type: functional; method in brief: as §1
[3] = system: Rattus norvegicus; assay: Effect on lower lip retraction in Wistar rat at 10 mg/kg; type: functional; method in brief: as §1
[4] = system: Rattus norvegicus; assay: Effect on 8-OH-DPAT-induced lower lip retraction in Wistar rat at 2.5 mg/kg; type: functional
[5] = system: Mus musculus; assay: Anxiolytic activity in Swiss Albino mouse assessed as number of punished crossings for 60 secs at 2.5 mg/kg administered 30 mins before the test by four-plate test; type: functional
Method in brief: (§2)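 Male Albino Swiss mice (24–28 g), compound suspended in 1% aqueous Tween 80, given ip (10 ml/kg). Mouse placed in box with four metal floor plates, 15 s exploration, then floor electrified (120 V, 0.5 s) at each plate-to-plate crossing, no new shock for 3 s. Punished crossings counted over 60 s. n = 9-10/group; one-way ANOVA then Dunnett's test.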

[6] = system: Mus musculus; assay: Anxiolytic activity in Swiss Albino mouse assessed as number of punished crossings for 60 secs at 5 mg/kg administered 30 mins before the test by four-plate test; type: functional
Method in brief: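 Male Albino Swiss mice dosed ip (1% aqueous Tween 80, 10 ml/kg) 30 min beforehand. Opaque box floored with four metal plates; 15 s free exploration, then each plate-to-plate crossing triggers a 0.5 s, 120 V floor shock, with no new shock for 3 s if running continues. Punished crossings counted over 60 s; n = 9-10, ANOVA plus Dunnett's test.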

[7] = system: Mus musculus; assay: Anxiolytic activity in Swiss Albino mouse assessed as number of punished crossings for 60 secs at 10 mg/kg administered 30 mins before the test by four-plate test; type: functional; method in brief: as §2
[8] = system: Mus musculus; assay: Antidepressant activity in Swiss Albino mouse assessed as immobility time during final 4 mins of 6 mins session at 5 mg/kg administered 30 mins before the test by forced-swimming test; type: functional
Method in brief: (§3)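 Male Albino Swiss mice (24–28 g), compound given ip in 1% aqueous Tween 80 (10 ml/kg), 30 min before test. Mouse placed singly in glass cylinder (25 cm high, 10 cm diameter) holding 6 cm water at 23–25 °C for 6 min; immobility (floating, only small head-keeping movements) timed over last 4 min. n = 9-10 per group; one-way ANOVA then Dunnett's test.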

[9] = biological target: T1, 5-hydroxytryptamine receptor 1A (Rattus norvegicus, UniProt P19327); assay: Displacement of [3H]8-OH-DPAT from 5HT1A in rat hippocampal membranes; type: cell membranes, Hippocampus, Membrane
T1 sequence (P19327 whole entry): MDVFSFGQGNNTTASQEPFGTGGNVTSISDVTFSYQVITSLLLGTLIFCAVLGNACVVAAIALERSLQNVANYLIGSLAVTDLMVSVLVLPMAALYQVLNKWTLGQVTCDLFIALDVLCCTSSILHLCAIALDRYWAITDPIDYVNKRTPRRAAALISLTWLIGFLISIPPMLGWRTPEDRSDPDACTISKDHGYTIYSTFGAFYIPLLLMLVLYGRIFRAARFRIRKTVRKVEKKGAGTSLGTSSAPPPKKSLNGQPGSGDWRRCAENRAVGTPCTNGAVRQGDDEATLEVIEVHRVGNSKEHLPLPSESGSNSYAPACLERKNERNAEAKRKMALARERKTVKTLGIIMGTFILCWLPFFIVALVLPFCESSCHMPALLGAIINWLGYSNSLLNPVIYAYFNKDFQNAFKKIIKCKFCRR
Method in brief: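 Rat hippocampal membranes, [3H]-8-OH-DPAT as radioligand, 5-HT defining nonspecific binding. 7–9 drug concentrations run in triplicate, at least three separate experiments. Filtration through GF/B filters with three ice-cold buffer washes, scintillation counting. Ki from non-linear regression of binding isotherms via Cheng-Prusoff equation.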

[10] = biological target: D(2) dopamine receptor (Rattus norvegicus, UniProt P61169); assay: Displacement of [3H]spiperone from dopamine D2 receptor in rat striatal membranes; type: cell membranes, Membrane
Method in brief: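 Competition binding on rat striatal membranes using [3H]-spiperone, butaclamol for nonspecific binding; filtration through GF/B filters and scintillation counting. Run at two compound concentrations, each in triplicate, and affinity expressed as estimated Ki.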

[11] = Displacement of [3H]prazosin from adrenergic alpha1 receptor in rat cortical membranes; type: cell membranes, Membrane
Method in brief: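 Rat cortical membranes with [3H]-prazosin; phentolamine defines nonspecific binding. 7–9 drug concentrations in triplicate, at least three separate experiments; stopped by GF/B filtration with three ice-cold buffer washes, bound radioactivity by liquid scintillation counting; Ki from non-linear regression and Cheng-Prusoff equation.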

[12] = biological target: 5-hydroxytryptamine receptor 7 (Homo sapiens, UniProt P34969); assay: Displacement of [3H]5-CT from human 5HT7 expressed in HEK293 cells; type: cell-based
Method in brief: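 HEK293 cells stably transfected with human 5-HT7(b) cDNA; membranes (10 µg protein) incubated 1 h at 37 °C in 50 mM Tris-HCl pH 7.4 with 4 mM MgCl2, 0.1 mM pargyline, 0.1% ascorbic acid, 0.5 nM [3H]-5-CT and 7–9 test concentrations in triplicate; 10 µM 5-HT defines nonspecific binding. GF/B filtration, scintillation counting; Ki via Cheng-Prusoff from ≥3 experiments.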

[13] = system: Mus musculus; assay: Antidepressant activity in Swiss Albino mouse assessed as immobility time during final 4 mins of 6 mins session at 10 mg/kg administered 30 mins before the test by forced-swimming test; type: functional; method in brief: as §3
[14] = system: Mus musculus; assay: Effect on locomotor activity in Swiss Albino mouse assessed as number of crossings in 6 mins at 5 mg/kg administered 30 mins before the test; type: functional
Method in brief: (§4)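 Male Albino Swiss mice (24–28 g) given compound ip (suspension in 1% aqueous Tween 80, 10 ml/kg). Animals housed singly in plastic cages in a multichannel photobeam activity monitor. Ambulation crossings counted over first 6 min and over 30-min session. n = 9-10/group; one-way ANOVA then Dunnett's test.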

[15] = system: Mus musculus; assay: Effect on locomotor activity in Swiss Albino mouse assessed as number of crossings in 30 mins at 5 mg/kg administered 30 mins before the test; type: functional
Method in brief: (§5)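 Male Albino Swiss mice given compound ip (1% Tween 80, 10 ml/kg) 30 min before placement singly in plastic cages in a multichannel photobeam activity monitor; ambulation crossings counted over the first 6 min and over a 30 min session. n = 9-10 per group; ANOVA then Dunnett's test.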

[16] = system: Mus musculus; assay: Effect on locomotor activity in Swiss Albino mouse assessed as number of crossings in 6 mins at 10 mg/kg administered 30 mins before the test; type: functional; method in brief: as §4
[17] = system: Mus musculus; assay: Effect on locomotor activity in Swiss Albino mouse assessed as number of crossings in 30 mins at 10 mg/kg administered 30 mins before the test; type: functional; method in brief: as §5
[18] = species on record: Mus musculus; conditions: Swiss Albino, 5 mg/kg
[19] = species on record: Mus musculus; conditions: Swiss Albino, 10 mg/kg
[20] = species on record: Mus musculus; conditions: Swiss Albino, 5 mg/kg; remark: listed apart in the source
[21] = species on record: Mus musculus; conditions: Swiss Albino, 10 mg/kg; remark: listed apart in the source
[22] = species on record: Mus musculus; conditions: Swiss Albino, 10 mg/kg; remark: listed apart in the source
[23] = species on record: Mus musculus; conditions: Swiss Albino, 10 mg/kg; remark: listed apart in the source
[24] = species on record: Mus musculus; conditions: Swiss Albino, 5 mg/kg; remark: listed apart in the source
[25] = species on record: Mus musculus; conditions: Swiss Albino, 10 mg/kg; remark: listed apart in the source
[26] = species on record: Mus musculus; conditions: Swiss Albino, 5 mg/kg; remark: listed apart in the source
[27] = species on record: Mus musculus; conditions: Swiss Albino, 10 mg/kg; remark: listed apart in the source
[28] = system: Rattus norvegicus; assay: Effect on lower lip retraction in Wistar rat at 0.1 mg/kg; type: functional; method in brief: as §1
[29] = system: Rattus norvegicus; assay: Effect on 8-OH-DPAT-induced lower lip retraction in Wistar rat at 0.1 mg/kg; type: functional
[30] = system: Rattus norvegicus; assay: Effect on lower lip retraction in Wistar rat at 20 mg/kg; type: functional; method in brief: as §1
[31] = system: Rattus norvegicus; assay: Effect on 8-OH-DPAT-induced lower lip retraction in Wistar rat at 10 mg/kg; type: functional
[32] = system: Rattus norvegicus; assay: Effect on 8-OH-DPAT-induced lower lip retraction in Wistar rat at 20 mg/kg; type: functional
[33] = species on record: Mus musculus; conditions: Swiss Albino, 20 mg/kg
[34] = species on record: Mus musculus; conditions: Swiss Albino, 20 mg/kg; remark: listed apart in the source
[35] = species on record: Mus musculus; conditions: Swiss Albino, 20 mg/kg; remark: listed apart in the source
[36] = species on record: Mus musculus; conditions: Swiss Albino, 10 mg/kg; remark: listed apart in the source
[37] = species on record: Mus musculus; conditions: Swiss Albino, 20 mg/kg; remark: listed apart in the source
[38] = species on record: Mus musculus; conditions: Swiss Albino, 20 mg/kg; remark: listed apart in the source
[39] = system: Mus musculus; assay: Anxiolytic activity in Swiss Albino mouse assessed as number of punished crossings for 60 secs at 1.25 mg/kg administered 30 mins before the test by four-plate test; type: functional; method in brief: as §2

D(2) dopamine receptor, sequence (P61169 whole entry): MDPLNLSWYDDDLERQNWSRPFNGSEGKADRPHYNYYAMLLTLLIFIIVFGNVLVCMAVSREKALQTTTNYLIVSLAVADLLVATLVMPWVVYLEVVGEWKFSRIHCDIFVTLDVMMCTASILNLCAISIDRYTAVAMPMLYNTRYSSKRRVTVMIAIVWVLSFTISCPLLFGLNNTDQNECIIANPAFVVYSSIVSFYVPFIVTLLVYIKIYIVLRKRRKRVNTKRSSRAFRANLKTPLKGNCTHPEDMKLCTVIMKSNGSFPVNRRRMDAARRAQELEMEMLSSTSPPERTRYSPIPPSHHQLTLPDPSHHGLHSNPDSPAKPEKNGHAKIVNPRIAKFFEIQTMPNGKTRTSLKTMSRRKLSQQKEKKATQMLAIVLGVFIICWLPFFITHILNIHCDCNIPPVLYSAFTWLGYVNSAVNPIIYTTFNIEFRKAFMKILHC
5-hydroxytryptamine receptor 7, sequence (P34969 whole entry): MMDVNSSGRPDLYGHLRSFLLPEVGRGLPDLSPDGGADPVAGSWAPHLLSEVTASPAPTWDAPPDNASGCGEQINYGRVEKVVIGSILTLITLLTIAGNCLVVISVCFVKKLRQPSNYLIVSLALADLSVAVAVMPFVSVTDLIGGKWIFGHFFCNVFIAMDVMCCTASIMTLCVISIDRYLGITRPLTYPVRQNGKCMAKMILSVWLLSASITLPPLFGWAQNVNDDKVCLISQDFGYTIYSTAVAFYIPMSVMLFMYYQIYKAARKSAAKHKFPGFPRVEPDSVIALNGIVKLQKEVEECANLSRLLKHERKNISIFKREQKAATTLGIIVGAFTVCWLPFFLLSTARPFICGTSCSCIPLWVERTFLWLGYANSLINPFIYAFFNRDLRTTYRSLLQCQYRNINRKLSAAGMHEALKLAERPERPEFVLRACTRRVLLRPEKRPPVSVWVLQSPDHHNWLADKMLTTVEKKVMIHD

SMILES	Activity [3]	Activity [5]	Activity [6]	Ki [9]	Ki [10]	Ki [11]	Ki [12]	deltaT [18]	deltaT [19]	deltaT [20]	deltaT [21]	deltaT [24]	deltaT [25]	deltaT [26]	deltaT [27]	Activity [30]	Activity [31]	Activity [32]	further results
O=C1CCCC(=O)N1CCCCN1CCN(c2cccc(C(F)(F)F)c2)CC1	2.8	4.3	5.8	3 nM	> 5000 nM	101 nM	21 nM	-0.4 °C	-1 °C	-0.1 °C	-0.9 °C	-0.5 °C	-1.3 °C	-0.4 °C	-1.1 °C				Activity [1]: 1.6; Activity [2]: 2.6; Activity [4]: 2.2; Activity [7]: 5.2; Activity [8]: 183.9 s; Activity [13]: 196.7 s; Activity [14]: 217.1; Activity [15]: 526.2; Activity [16]: 16.3; Activity [17]: 179.3; deltaT [22]: -1 °C; deltaT [23]: -0.8 °C
COc1ccccc1N1CCN(CCN(C(=O)C2CCCCC2)c2ccccn2)CC1 [WAY-100,635]																			Activity [28]: 0; Activity [29]: 0.2
O=C1C2CC=CCC2C(=O)N1CCCCN1CCN(c2cccc(C(F)(F)F)c2)CC1 (cis isomer)	1.4			34 nM	2720 nM	73 nM	31 nM		-0.9 °C		-0.6 °C		-0.3 °C		-0.2 °C	1.8	1.9	0.5	deltaT [33]: -1.6 °C; deltaT [34]: -1.5 °C; deltaT [35]: -1.2 °C; deltaT [36]: -0.6 °C; deltaT [37]: -1.5 °C; deltaT [38]: -1.3 °C
CC1C(=O)N(CCCCN2CCN(c3cccc(C(F)(F)F)c3)CC2)C(=O)C1C (stereo unspecified)	1.3			2.2 nM	4370 nM	48 nM	107 nM	-0.2 °C	-0.4 °C	0 °C	-0.2 °C	-0.6 °C	-0.1 °C	-0.4 °C	-0.2 °C	1.3	1.4	0.2	
CN1C(=O)CN=C(c2ccccc2)c2cc(Cl)ccc21 [DIAZEPAM]		6.8	6.7																Activity [39]: 5.5
